This data set in a line: Ratio of drug level in brain to blood in iv dosed mouse. It counts as ADME, organism-based. The conditions noted are these: brain/whole blood, read-out: BBR. The procedure, abridged:
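Brain/blood radioactivity ratio was taken from decay-corrected %ID/g tissue in whole brain and blood. Samples came from male Wister mice (30 g, 7 weeks) given the 11C tracer iv by tail vein (average 20 MBq/400 µL). Mice were sacrificed at 1–60 min after injection, three per time point.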

Consider `CCC(CC)O[C@@H]1C=C(C(=O)O)C[C@H](N)[C@H]1N[11C](C)=O`, for which the Kp stood at 0.06.

`CCOC(=O)C1=C[C@@H](OC(CC)CC)[C@H](N[11C](C)=O)[C@@H](N)C1`: the Kp was found to be 0.07.

(Values after ChEMBL document CHEMBL1141484, “Radiosyntheses of two positron emission tomography probes: [11C]Oseltamivir and its active metabolite [11C]Ro 64-0802” (Bioorg Med Chem Lett, 2008).)
